The target in test [1] is Protein farnesyltransferase (Bos taurus, UniProt P29702+P49355). Briefly: In vitro inhibition of farnesyltransferase from bovine brain.
For test [2], the system named is NIH3T3. The experiment in a line: (§1) Inhibition of Ha-Ras processing in NIH3T3 Ras transformed cells. It counts as functional, Homo sapiens. Particulars: Mus musculus, read-out: ED50 (the source's name). Summed up:
(§2)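 Subconfluent Ras-transformed NIH3T3 cells dosed with compounds; lysates boiled 5 min in Laemmli buffer, resolved on 15% Tris-glycine gel, blotted to nitrocellulose, probed with anti-Ras antibody Y13-238; bands by ECL, quantified by densitometry. Single determinations unless limits given; assay reliability ±50-100%.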

Test [3] relates to NIH3T3. The test is described as §1. It counts as functional, cell-based, Homo sapiens. Particulars: Mus musculus. Summed up: as §2

SMILES strings stand for the structures.

Take `COc1cccc(-c2cc(COc3cccnc3)ccc2C(=O)N[C@@H](CCSC)C(=O)O)c1`: in test [1], the IC50 (usually the concentration needed to halve the response being measured) was 0.012 µM. In the case of `CSCC[C@H](NC(=O)c1ccc(COc2cccnc2)cc1-c1cccc(C)c1)C(=O)O`, the IC50 in test [1] worked out at 0.0054 µM. Same read-out and setting: as for `CSCC[C@H](NC(=O)c1ccc(CS(=O)(=O)c2cccnc2)cc1-c1ccccc1)C(=O)O`, the figure is 0.55 µM; as for `CSCC[C@H](NC(=O)c1ccc(NC(=O)c2ccncc2)cc1-c1ccccc1)C(=O)O`, above 1 µM. For `CSCC[C@@H](C(=O)O)N(C)C(=O)c1ccc(CNc2cccnc2)cc1-c1ccccc1`, in the test with NIH3T3 [2], the EC50 was found to be 100 µM. The same molecule had a 50% inhibitory concentration (IC50) in test [1] of 0.16 µM.

In the test with NIH3T3 [3], `CSCC[C@H](NC(=O)c1ccc(NC(=O)c2cccnc2)cc1-c1ccccc1)C(=O)O` displayed an EC50 of 50 µM. The same molecule showed an IC50 in test [1] of 0.07 µM. Regarding `CSCC[C@H](NC(=O)c1ccc(COc2cccnc2)cc1-c1ccccc1C(F)(F)F)C(=O)O`, the EC50 with NIH3T3 [3] is 0.3 µM. In test [1], inhibition was half-maximal at 0.0005 µM (IC50). The molecule `CSCC[C@H](NC(=O)c1ccc(CSc2cccnc2)cc1-c1ccccc1)C(=O)O` came in with an EC50 with NIH3T3 [3] of 10 µM. Besides, the IC50 in test [1] was found to be 0.01 µM. In turn, `CSCC[C@H](NC(=O)c1ccc(NCc2cccnc2)cc1-c1ccccc1)C(=O)O` returned an EC50 in the test with NIH3T3 [3] of 40 µM. The molecule further came in with a half-maximal inhibitory concentration (IC50) in test [1] of 0.02 µM. `CSCC[C@H](NC(=O)c1ccc(COc2cccnc2)cc1-c1ccccc1C)C(=O)O` displayed an EC50 in the test with NIH3T3 [3] of 0.35 µM. Further, in test [1], half-maximal inhibition (IC50) required 0.0004 µM.

Consider `COc1ccccc1-c1cc(COc2cccnc2)ccc1C(=O)N[C@@H](CCSC)C(=O)O`, for which the EC50 in the test on NIH3T3 [3] was determined as 10 µM. The molecule further returned an IC50 in test [1] of 0.0033 µM.

Turning to `CSCC[C@H](NC(=O)c1ccc(CNc2cccnc2)cc1-c1ccccc1)C(=O)O`, the EC50 in the test with NIH3T3 [3] is 10 µM. The IC50 in test [1] was determined as 0.0068 µM. Take `CSCC[C@H](NC(=O)c1ccc(COc2cccnc2)cc1-c1ccccc1)C(=O)O`: in the test on NIH3T3 [3], the EC50 was 5 µM. Also, 0.0043 µM corresponded to half-maximal inhibition in test [1] (IC50).

Take `CSCC[C@H](NC(=O)c1ccc(CSc2cccnc2)cc1-c1ccccc1C)C(=O)O`: the IC50 in test [1] is 0.00069 µM. Same read-out and setting: as for `NC(=O)CC[C@H](NC(=O)c1ccc(COc2cccnc2)cc1-c1ccccc1)C(=O)O`, the figure is 0.048 µM.

On to `CS(=O)(=O)CC[C@H](NC(=O)c1ccc(CNc2cccnc2)cc1-c1ccccc1)C(=O)O`, for which, in the test on NIH3T3 [2], the EC50 amounted to 100 µM. Further, in test [1], the IC50 stood at 0.017 µM. With `COCC[C@H](NC(=O)c1ccc(COc2cccnc2)cc1-c1ccccc1)C(=O)O`, the IC50 in test [1] turned out to be 1 µM. For the molecule `CSCC[C@H](NC(=O)c1ccc(NCc2cccnc2)cc1-c1ccccc1C)C(=O)O`, the IC50 in test [1] is 0.0015 µM.

For `CSCC[C@H](NC(=O)c1ccc(OCc2cccnc2)cc1-c1ccccc1)C(=O)O`, the IC50 in test [1] came out at 0.0066 µM. This IC50 lies about 4.4-fold higher than the previous one. Take `CSCC[C@H](NC(=O)c1ccc(NC[C@@H](N)CS)cc1-c1ccccc1)C(=O)O`: in the test with NIH3T3 [2], the EC50 is 1 µM. For the molecule `CCc1ccccc1-c1cc(COc2cccnc2)ccc1C(=O)N[C@@H](CCSC)C(=O)O`, the EC50 with NIH3T3 [3] is below 0.1 µM. In addition, 0.00035 µM corresponded to half-maximal inhibition in test [1] (IC50). Turning to `COC(=O)[C@H](CCSC)NC(=O)c1ccc(NC[C@@H](N)CS)cc1-c1ccccc1`, the EC50 in the test on NIH3T3 [2] came out at 0.2 µM. `CSCC[C@H](NC(=O)c1ccc(COc2cccnc2)cc1-c1ccccc1Cl)C(=O)O` registered an EC50 in the test with NIH3T3 [3] of 0.4 µM. Besides, 0.00061 µM corresponded to half-maximal inhibition in test [1] (IC50).

Consider `CCCC[C@H](NC(=O)c1ccc(COc2cccnc2)cc1-c1ccccc1)C(=O)O`, for which the IC50 in test [1] is above 1 µM.

Consider `CSCC[C@@H](NC(=O)c1ccc(CNc2cccnc2)cc1-c1ccccc1)C(=O)O`, for which the midpoint of inhibition in test [1], the IC50, lay at 0.14 µM. The same measure, in the same setting: the value for `CSC[C@H](NC(=O)c1ccc(COc2cccnc2)cc1-c1ccccc1)C(=O)O` was above 1 µM.

On to `CSCC[C@H](NC(=O)c1ccc(NC(=O)c2cccnc2)cc1-c1ccccc1C)C(=O)O`, for which it took 0.0016 µM to reach half-maximal inhibition in test [1] (IC50).

`CSCC[C@H](NC(=O)c1ccc(COc2cccnc2)cc1-c1ccc(C)cc1)C(=O)O` had an IC50 in test [1] of 0.36 µM. Compared with the last molecule, the IC50 is about 220-fold higher. Take `COc1ccc(-c2cc(COc3cccnc3)ccc2C(=O)N[C@@H](CCSC)C(=O)O)cc1`: in test [1], it took 0.23 µM to reach half-maximal inhibition (IC50). Regarding `CSCC[C@H](NC(=O)c1ccc(NC(=O)c2ccccn2)cc1-c1ccccc1)C(=O)O`, the 50% inhibitory concentration (IC50) in test [1] was above 1 µM.

(Values after ChEMBL document CHEMBL1131157, “Potent and selective non-cysteine-containing inhibitors of protein farnesyltransferase” (J Med Chem, 1998).)
